A selection: hits, their analogues and other compounds. The true share with any hit is near 12%.
Arbovirus anti: antivirals against arbovirus infection; arbovirus infection cell-based antiviral screen; inhibition, % at 10 µM; 200,000 compounds, 0.37% hits; AID 1251; in the data active = inhibition above about 30%
PKD1 kinase inh: inhibitors of human PKD1 kinase; inhibition, % (concentration not given with the values); 200,000 compounds, 0.056% hits; PKD1 kinase fluorescence polarization assay; Q15139; AID 797
L major viab: Leishmania major promastigote growth inhibition; Leishmania major promastigotes, resazurin fluorescence viability; inhibition, % at 10 µM; 200,000 compounds, 9% hits; AID 1063;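 also: promastigotes grown with compound for 44 hours at 28 °C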
Rad51 HR inh: Rad51 (human) homologous recombination inhibition. Q06609. hRad51 DNA strand exchange, fluorescence dequenching. inhibition, % at 10 µM. 200,000 compounds, 0.085% hits. AID 1385;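 active = inhibition above 40% at the single screening dose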;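 also: 0% = DMSO control wells and 100% = blanks with heterologous ssDNA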
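Material: hRad51 filaments on single-stranded DNA; Reagent: Donor/quencher-labelled 47-bp dsDNA substrate; Compound: 10 µM final, single point; Schedule: 37 °C 15-min filament assembly, 30-min compound preincubation, 15-min exchange; Technique: FRET fluorescence, excitation 485 nm, emission 520 nm; Benchmarks: control wells and blank wells on each plate.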
CHOP inhibitor: blocks CHOP induction under ER stress; CHO-K1 CHOP-promoter luciferase, tunicamycin-induced, 15-18 h; inhibition, % at 10 µM; 220,000 compounds, 3.8% hits; AID 2732;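 active = compounds that reduced the stress-induced luciferase reporter signal by more than about 70% of percent inhibition, limit read from the data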;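 also: 0% = tunicamycin plus vehicle and 100% = wells without tunicamycin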
Wee1 stabilizer: human Wee1 degradation inhibition, primary screen. HeLa Luc-Wee1K328M stability, luciferase luminescence; 100% = proteasome inhibitor MG132 effect. 220,000 compounds, 1.2% hits. reporter increase, % at 5 µM. P30291;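 active = activation above the mean of all tested compounds plus 3 SD, set per screening run, cut at about 8.8% in these data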;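 also: cells exposed to compound for 20 h before luminescence read; 0% = DMSO alone and 100% = MG132 at 30 µM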
* hit, by the source's call; x = not tested or not shown. Rule as the data show it, unless noted: active = inhibition above about 50%; inactive = the rest.

SMILES	Arbovirus anti	PKD1 kinase inh	L major viab	Rad51 HR inh	CHOP inhibitor	Wee1 stabilizer
O=C(Nc1nc(-c2cccc3ccccc23)cs1)c1cnccn1	-6	-6	30	1	93*	-2
O=C(CSc1nc2ccccc2o1)N1N=C(c2cccs2)CC1c1ccc(F)cc1 (configuration not stated)	4	2	97*	-11	26	1
O=C(CSc1nnc(-c2ccc(Cl)cc2)n1-c1ccccc1)N/N=C/c1ccccc1C(=O)O	-9	5	-8	5	-1	-2
Cc1cc(C)c2nc(NNC(=O)c3cc(=O)c4ccccc4o3)sc2c1	3	-7	-14	x	14	0
Cc1ccc(S(=O)(=O)c2nc(Nc3ccccc3)sc2Cl)cc1	-40	-8	24	-1	73*	-2
CC1CN(CC(=O)N2CCc3[nH]c4ccccc4c3C2)CC(C)O1 (configuration not stated)	1	-4	-4	-1	7	-1
COc1cccc(/C=N/NC(=O)c2cc3cc([N+](=O)[O-])ccc3s2)c1O	-33	-7	100*	3	100*	6
Cc1ccc(NC(=O)C2OCCc3ccccc32)cc1Cl (configuration not stated)	10	-7	13	x	-13	0
O=c1[nH]c2ccc(Cl)cc2c(=O)n1Cc1ccco1	8	-7	4	2	81*	0
COc1ccc(CCN(Cc2cccs2)S(=O)(=O)c2ccc(C(=O)O)cc2)cc1OC	-4	-4	-7	1	44	0
O=C(/C=C/c1ccc(F)cc1)NC(=S)Nc1ccccc1C(=O)NC1CCCCC1	8	-13	1	x	-5	-2
Cc1ccc(C(=O)NCc2ccco2)cc1[N+](=O)[O-]	-2	2	11	-4	9	-3
CC(C)(C)NC(=O)CN(C(=O)c1csnn1)c1cccc2c1CCCC2	0	-5	10	1	5	-1
Cc1ccccc1Oc1cc(NC(=O)Cn2cnc([N+](=O)[O-])c2)cc([N+](=O)[O-])c1	-2	0	97*	0	24	-3
Cc1ccnc(Sc2ncccc2[N+](=O)[O-])n1	1	3	0	2	25	1
CC(C)(C)c1ccc(-c2cn(-c3ccc(Br)cc3)c3[n+]2CCCS3)cc1	-8	5	100*	13	49	2
Cc1cc(C(=O)N/N=C2\CC(=O)c3ccccc32)c(C)n1-c1ccccc1	-3	-6	98*	2	-3	4
CCOc1ccc(Nc2n[nH]c(=S)s2)cc1	-12	4	-9	-4	-7	6
N#Cc1c(NC(=O)c2cnccn2)sc2c1CCCC2	-26	-9	24	x	-1	-1
COc1ccc(CNC(=O)C(CCSC)NS(=O)(=O)c2ccccc2F)cc1 (configuration not stated)	-1	-4	1	5	12	0
O=C(COC(=O)C12CC3CC(CC(C3)C1)C2)Nc1nc2c(F)c(F)c(F)cc2s1	-5	1	-4	8	95*	1
Cc1cc(C(=O)N/N=C2\CC(=O)CC(C)(C)C2)c(C)n1-c1ccccc1	10	5	-5	-2	40	-3
C=CCN(CC=C)c1cnn(-c2nc3ccccc3[nH]2)c(=O)c1Cl	-7	0	65*	x	43	2
CC(=O)Nc1ccc(NC(=O)C(C)OC(=O)c2ccc(C)s2)cc1 (configuration not stated)	0	-2	11	26	-8	-1
O=C(NCC1COc2ccccc2O1)c1ccc(NC(=O)C(c2ccccc2)c2ccccc2)cc1 (configuration not stated)	6	-4	92*	-6	47	-3
SMILES	Arbovirus anti	PKD1 kinase inh	L major viab	Rad51 HR inh	CHOP inhibitor	Wee1 stabilizer
Cc1cc(C)nc(Sc2nc(C)nc3c2oc2ccccc23)n1	2	-5	72*	7	-4	-1
Cc1ccc2[nH]c(=O)c(CN(CC3CCCO3)C(=O)c3ccncc3)cc2c1 (configuration not stated)	-4	-4	70*	7	-10	2
N#Cc1c(-c2ccco2)cc(-c2ccccn2)nc1N	-12	7	78*	-10	-45	0
CC(=O)c1c(C)[nH]c(C(=O)NCc2cccs2)c1C	2	-1	-2	-2	38	1
O=c1cc(N2CCCCC2)c(-c2ccccc2)nn1Cc1c(Cl)cccc1Cl	-41	-4	27	4	5	0
CCN(CC)C(=S)SCC(=O)Nc1ncc2c(n1)CC(C)(C)CC2=O	x	x	x	x	21	-2
COc1cc(/C=C/C(=O)OCC(=O)Nc2cc(C(F)(F)F)ccc2N2CCOCC2)ccc1O	-9	4	0	x	26	2
CCOC(=O)C1(Cc2ccccc2Cl)CCN(C(=O)CCn2ccnc2C)CC1	4	-2	100*	-4	-21	1
COc1ccc(OCC(=O)N2CCN(S(=O)(=O)c3ccccc3[N+](=O)[O-])CC2)cc1	9	-2	7	5	2	2
COc1cc(C2=CCN(C(C)=O)CC2)ccc1OC(C)=O	x	x	x	2	x	x
O=C(c1ccc(Cl)cc1)N1C2C=CC(C2)C1(C(F)(F)F)C(F)(F)F (configuration not stated)	4	-8	64*	x	-5	0
COc1cc(/C=C/C(=O)O)cc(OC)c1O	x	x	x	-6	x	x
O=C(Cn1nnc2ccccc2c1=O)NCC1CCC(C(=O)O)CC1 (configuration not stated)	x	x	x	x	32	6
O=C(N/N=C/c1ccc[nH]1)c1cc(-c2ccc(Cl)cc2)nc2ccccc12	-11	5	90*	x	-1	-2
CC(C)OC(=O)/C(=C\c1ccccc1)NC(=O)c1ccccc1	-4	-4	-2	x	5	0
CC12CCC(C(=O)N/N=C/c3ccc(O)cc3)(OC1=O)C2(C)C (configuration not stated)	x	x	x	x	-4	-1
Cc1cc(C)nc(NC(=NCCc2c[nH]c3ccccc23)NC(=O)Nc2ccc(Cl)c(Cl)c2)n1	13	-1	98*	-2	53	2
COc1ccc(C(=O)C2CCCN(C/C=C/c3ccccc3OC)C2)c(OC)c1 (configuration not stated)	9	3	50*	9	15	-2
CCC1=[N+](CC(=O)c2ccc(Br)cc2)CCn2c(C)ccc21	x	x	x	x	1	11*
O=C(Nc1cccc(NC(=O)c2cccs2)c1)c1ccco1	64*	-6	72*	3	38	0
